In ChEMBL document CHEMBL4823320, “SAR of novel benzothiazoles targeting an allosteric pocket of DENV and ZIKV NS2B/NS3 proteases” (Bioorg Med Chem, 2021):
The source made the active and inactive calls. No cut-off for these calls is given here.

Key:
[1] = target: T1, Sortase A (Staphylococcus aureus) (UniProt Q9S446); experiment: Inhibition of staphylococcus aureus Sortase A protease assessed as residual enzyme activity at 20 uM by FRET assay relative to control
T1 sequence (whole entry): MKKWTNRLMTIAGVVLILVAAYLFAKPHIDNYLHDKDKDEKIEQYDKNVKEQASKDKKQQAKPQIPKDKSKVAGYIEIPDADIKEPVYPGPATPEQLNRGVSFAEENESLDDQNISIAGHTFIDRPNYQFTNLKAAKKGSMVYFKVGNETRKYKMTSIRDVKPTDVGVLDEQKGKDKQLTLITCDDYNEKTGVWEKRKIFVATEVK
Outline: (§1)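 Compound at 20 µM, read every 30 s for 10 min at 25 °C. Residual activity is relative to DMSO control; mean ± SD, ≥3 independent measurements.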

[2] = Inhibition of Rhodesain (unknown origin) assessed as residual enzyme activity at 20 uM by FRET assay relative to control
Outline: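 Compound at 20 µM, fluorescence read every 30 s for 10 min at 25 °C. Residual activity is relative to DMSO control; mean ± SD, ≥3 independent measurements.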

[3] = Chemical stability of compound in cell culture conditions at pH 7.4 HEPES buffer measured after 90 mins by HPLC/MS analysis; assay type: physicochemical; conditions: read-out: Stabilty
Outline: (§2)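 Compound incubated under simulated cell-assay conditions (HEPES pH 7.4) and analysed by HPLC/MS after 15 min, 90 min and 20 h. Stability is the compound peak integral in the 210 nm UV trace as a fraction of the total integral.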

[4] = Chemical stability of compound in cell culture conditions at pH 7.4 HEPES buffer measured after 20 hrs by HPLC/MS analysis; assay type: physicochemical; conditions: read-out: Stabilty; outline: as §2
[5] = Chemical stability of compound in tris assay buffer at pH 9 measured after 15 mins by HPLC/MS analysis; assay type: physicochemical; conditions: pH 9, 0.25 h
Outline: (§3)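 Compound incubated in protease assay buffer (Tris pH 9.0) under simulated assay conditions and analysed by HPLC/MS after 15 min, 90 min and 20 h. Stability is the compound peak integral in the 210 nm UV trace as a proportion of the total integral.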

[6] = target: Prothrombin (Homo sapiens) (UniProt P00734); experiment: Inhibition of Thrombin (unknown origin) assessed as residual enzyme activity at 20 uM by FRET assay relative to control; outline: as §1
[7] = target: Urokinase-type plasminogen activator (Homo sapiens) (UniProt P00749); experiment: Inhibition of Urokinase plasminogen activator (unknown origin) assessed as residual enzyme activity at 20 uM by FRET assay relative to control
Outline: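 Urokinase plasminogen activator in 50 mM Tris pH 7.4, 50 mM NaCl, 0.5 mM EDTA with 240 µM Z-Gly-Gly-Arg-AMC. Compound at 20 µM, read every 30 s for 10 min at 25 °C. Residual activity is relative to DMSO control; mean ± SD, ≥3 independent measurements.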

[8] = target: Chymotrypsin (Homo sapiens) (UniProt Q99895+P17538+P40313+Q6GPI1); experiment: Inhibition of Chymotrypsin (unknown origin) assessed as residual enzyme activity at 20 uM by FRET assay relative to control; assay type: protein assay
Outline: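 α-Chymotrypsin in 50 mM Tris pH 8.0, 100 mM NaCl with Succ-Leu-Tyr-AMC. Compound at 20 µM, read every 30 s for 10 min at 25 °C. Residual activity is relative to DMSO control; mean ± SD, ≥3 independent measurements.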

[9] = tested on: Severe acute respiratory syndrome coronavirus 2; experiment: Inhibition of SARS-CoV-2 Main protease assessed as residual enzyme activity at 20 uM by FRET assay relative to control
Outline: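 Compound at 20 μM; fluorescence read every 30 s for 10 min at 25 °C. Residual activity expressed relative to DMSO control; mean of ≥3 independent measurements.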

[10] = Chemical stability of compound in tris assay buffer at pH 9 measured after 20 hrs by HPLC/MS analysis; assay type: physicochemical; conditions: pH 9, 20 h; outline: as §3
Zika virus [11] = experiment: Antiviral activity against ZIKV H/PF/2013 infected in human Huh7 cells assessed as decrease in viral RNA expression at 10 uM measured up to 96 hrs by renilla luciferase assay; assay type: functional, organism-based; conditions: Huh-7, time hrs <=96
Outline: (§4)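 Huh7 cells electroporated with in vitro transcribed ZIKV H/PF/2013 subgenomic replicon RNA (Renilla luciferase, coelenterazine substrate). Compound at 10 µM or DMSO is added 4 h post-electroporation in medium with 15 mM HEPES and replenished at 48 h. Lysates are taken at 4, 24, 48, 72 and 96 h and normalized to the 4 h input value. Duplicate reads; mean ± SD, n = 3.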

dengue virus type 2 = experiment: Antiviral activity against DENV2 New Guinea C infected in human Huh7 cells assessed as decrease in viral RNA expression at 10 uM measured up to 72 hrs by firefly luciferase assay; assay type: functional, organism-based; conditions: Huh-7, time hrs <=72
Outline: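 Huh7 cells electroporated with in vitro transcribed DENV2 NGC subgenomic replicon RNA (firefly luciferase), 4×10^6 cells per 10 µg RNA. Compound at 10 µM or DMSO is added 4 h post-electroporation in medium with 15 mM HEPES and replenished at 48 h. Lysates are taken at 4–96 h and replication is expressed relative to the 4 h input value. Duplicate luminometer reads; mean ± SD, n = 3.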

Trypsin (Homo sapiens) = Trypsin (Homo sapiens) (UniProt P07477+P07478+P35030); experiment: Inhibition of Trypsin (unknown origin) assessed as residual enzyme activity at 20 uM by FRET assay relative to control; assay type: protein assay
Outline: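 Trypsin in 50 mM Tris pH 8.0, 100 mM NaCl, 5 mM EDTA with 40 µM Z-Phe-Arg-AMC. Compound at 20 µM, read every 30 s for 10 min at 25 °C. Residual activity is relative to DMSO control; mean ± SD, ≥3 independent measurements.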

Huh-7 = experiment: Cytotoxicity against human Huh-7 cells assessed as cell viability after 96 hrs by CellTiter-Glo Luminescent cell viability assay; assay type: cell-based; conditions: huh-7, 96 h
Outline: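 Huh7 cells seeded at 4×10^3 per well and treated one day later with 1.25–40 µM compound or DMSO for 96 h. ATP-based luminescent viability read-out, normalized to untreated cells.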

[12] = Inhibition of DENV2 NS2B-NS3 protease T120A/N167Q mutant expressed in Escherichia coli BL21(DE3) using Boc-Gly-Arg-Arg-AMC as substrate by FRET assay; design: species or system dengue virus type 2
Outline: (§5)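 Recombinant His-tagged NS2B/NS3 protease, expressed in E. coli BL21-Gold (DE3) (1 mM IPTG, 20 °C, 16 h) and purified by Ni affinity and size exclusion. Assayed in 50 mM Tris pH 9.0, 20% glycerol, 1 mM Chaps, with 100 μM Boc-Gly-Arg-Arg-AMC. Fluorescence read every 30 s for 10 min at 25 °C; inhibitor 0.01–100 μM. IC50 from a four-parameter fit of hydrolysis rate; ≥3 independent experiments.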

Genome polyprotein [13] = target: T2, Genome polyprotein (dengue virus type 2, UniProt P29990); experiment: Inhibition of DENV2 NS2B-NS3 protease expressed in Escherichia coli BL21(DE3) using Boc-Gly-Arg-Arg-AMC as substrate by FRET assay; outline: as §5
[14] = Chemical stability of compound in tris assay buffer at pH 9 measured after 90 mins by HPLC/MS analysis; assay type: physicochemical; conditions: pH 9, 1.5 h; outline: as §3
Nonstructural protein 3 = Nonstructural protein 3 (Zika virus, UniProt A0A024AXB9); experiment: Inhibition of ZIKV NS2B-NS3 protease expressed in Escherichia coli BL21(DE3) using Boc-Gly-Arg-Arg-AMC as substrate by FRET assay
Outline: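 His-tagged ZIKV NS2B/NS3 protease in 50 mM Tris pH 9.0, 20% glycerol, 1 mM CHAPS with 100 µM Boc-Gly-Arg-Arg-AMC. Dilution series 0.01–100 µM, read every 30 s for 10 min at 25 °C. IC50 from a four-parameter fit of hydrolysis rate; mean ± SD of ≥3 independent measurements.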

[15] = Chemical stability of compound in cell culture conditions at pH 7.4 HEPES buffer measured after 15 mins by HPLC/MS analysis; assay type: physicochemical; conditions: read-out: Stabilty; outline: as §2
[16] = target: Genome polyprotein (dengue virus type 2) (UniProt P29990); experiment: Inhibition of DENV2 NS2B-NS3 protease expressed in Escherichia coli BL21(DE3) using Boc-Gly-Arg-Arg-AMC as substrate at 200 uM by FRET assay
Outline: (§6)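 His-tagged NS2B/NS3 protease, purified by Ni affinity and size exclusion, in 50 mM Tris pH 9.0, 20% glycerol, 1 mM CHAPS with 100 µM Boc-Gly-Arg-Arg-AMC. Fluorescence is read every 30 s for 10 min at 25 °C. Percent inhibition is at a single inhibitor concentration of 20, 100 or 200 µM; ≥3 independent measurements.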

[17] = target: T3, Nonstructural protein 3 (Zika virus) (UniProt A0A024AXB9); experiment: Inhibition of ZIKV NS2B-NS3 protease expressed in Escherichia coli BL21(DE3) using Boc-Gly-Arg-Arg-AMC as substrate at 200 uM by FRET assay; outline: as §6
Genome polyprotein [18] = target: T2, Genome polyprotein; experiment: Binding affinity to DENV2 NS2B-NS3 protease by Dixon plot analysis
Outline: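 Fluorogenic DENV2 NS2B/NS3 assay run in 50 mM Tris pH 9.0, 20% glycerol, 1 mM Chaps, with IC50 determined at several Boc-Gly-Arg-Arg-AMC concentrations (50–200 μM). Kinetic fluorescence read at 25 °C for 10 min. Mode of inhibition assessed and apparent Ki derived by Dixon plot analysis.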

Zika virus [19] = experiment: Antiviral activity against ZIKV H/PF/2013 infected in human Huh7 cells assessed as decrease in viral RNA expression at 10 uM measured up to 72 hrs by renilla luciferase assay; assay type: functional, organism-based; conditions: Huh-7, time hrs <=72; outline: as §4
[20] = target: Genome polyprotein (dengue virus type 2) (UniProt P29990); experiment: Inhibition of DENV2 NS2B-NS3 protease expressed in Escherichia coli BL21(DE3) using Boc-Gly-Arg-Arg-AMC as substrate at 100 uM by FRET assay; outline: as §6
[21] = target: T3, Nonstructural protein 3 (Zika virus); experiment: Inhibition of ZIKV NS2B-NS3 protease expressed in Escherichia coli BL21(DE3) using Boc-Gly-Arg-Arg-AMC as substrate at 100 uM by FRET assay; outline: as §6

Row | Structure (SMILES) | Activity [1] | Activity [2] | remaining at 1.5 h [3] | remaining at 20 h [4] | Stabilty [5] | Activity [6] | Activity [7] | Activity [8] | Activity [9] | Stabilty [10] | Activity (dengue virus type 2) | Activity (Trypsin (Homo sapiens)) | Activity (Huh-7) | IC50 (Genome polyprotein [13]) | Stabilty [14] | IC50 (Nonstructural protein 3) | remaining at 0.25 h [15] | inhibition [16] | inhibition [17] | also measured
1 | O=C(Nc1ccccc1)c1cc2cc(O)c(O)cc2o1 | 64% | 93% | 95% | 95% | 83% | 97% | 91% | 58% | 52% | 83% | Active | 96% | Non-Toxic | 0.69 µM | 83% | 1.04 µM | 95% |  |  | Activity (Zika virus [11]): Active; IC50 [12]: 0.73 µM
2 | Nc1cc2cc(C(=O)Nc3ccccc3)oc2cc1O |  |  |  |  |  |  |  |  |  |  |  |  |  |  |  |  |  | 34% | 52% | 
3 | COc1cc2nc(NC(=O)c3ccc(I)cc3)sc2cc1OC |  |  |  |  |  |  |  |  |  |  | Active |  |  |  |  |  |  |  |  | 
4 | O=C(Nc1ccccc1)c1cc2cc(O)ccc2o1 |  |  |  |  |  |  |  |  |  |  |  |  |  |  |  |  |  | inactive | inactive | 
5 | O=C(Nc1ccccc1)c1cc2cc([N+](=O)[O-])c(O)cc2o1 |  |  |  |  |  |  |  |  |  |  |  |  |  |  |  |  |  | 19% | 48% | 
6 | O=C(Nc1nc2cc(O)c(O)cc2s1)C(c1ccccc1)c1ccccc1 | 73% | 86% | 95% | 95% | 83% | 95% | 62% | 96% | 77% | 83% | Active | 85% | Non-Toxic | 11.1 µM | 83% | 0.95 µM | 95% |  |  | 
7 | O=C(Nc1nc2cc(O)c(O)cc2s1)c1ccc(I)cc1 | 74% | 77% | 95% | 95% | 83% | 65% | 100% | 79% | 89% | 83% | Active | 94% | Non-Toxic | 4.38 µM | 83% | 0.67 µM | 95% |  |  | Ki (Genome polyprotein [18]): 7.67 µM; Activity (Zika virus [11]): Active; IC50 [12]: 8.01 µM
8 | COc1cc2nc(NC(=O)C(c3ccccc3)c3ccccc3)sc2cc1OC |  |  |  |  |  |  |  |  |  |  | Active |  |  |  |  |  |  |  |  | Activity (Zika virus [19]): inactive
9 | O=C(Nc1ccccc1)c1cc2c(O)cc(O)cc2o1 |  |  |  |  |  |  |  |  |  |  |  |  |  |  |  |  |  |  |  | inhibition [20]: 51%; inhibition [21]: 62%
10 | O=C(Nc1ccccc1)c1cc2ccc(O)cc2o1 |  |  |  |  |  |  |  |  |  |  |  |  |  |  |  |  |  | inactive | inactive | 
